Measurements taken from ChEMBL document CHEMBL5678799 (Biochem J, 2009).
Activity calls are given as the source filed them. No cut-off for these calls is given here.

Tests used:
[1] = target: Dual specificity tyrosine-phosphorylation-regulated kinase 2 (Homo sapiens) (UniProt Q92630); test: Inhibition of recombinant human N-terminal GST-tagged DYRK2 (3 to 528 residues) expressed in Escherichia coli assessed as remaining activity at 1 uM using KKISGRLSPIMTEQ as substrate incubated for 30 mins in presence of [gamma-33P]ATP by filter binding method relative to control
Chain of Dual specificity tyrosine-phosphorylation-regulated kinase 2 (Homo sapiens) (Q92630 whole entry, the tested form may be a part): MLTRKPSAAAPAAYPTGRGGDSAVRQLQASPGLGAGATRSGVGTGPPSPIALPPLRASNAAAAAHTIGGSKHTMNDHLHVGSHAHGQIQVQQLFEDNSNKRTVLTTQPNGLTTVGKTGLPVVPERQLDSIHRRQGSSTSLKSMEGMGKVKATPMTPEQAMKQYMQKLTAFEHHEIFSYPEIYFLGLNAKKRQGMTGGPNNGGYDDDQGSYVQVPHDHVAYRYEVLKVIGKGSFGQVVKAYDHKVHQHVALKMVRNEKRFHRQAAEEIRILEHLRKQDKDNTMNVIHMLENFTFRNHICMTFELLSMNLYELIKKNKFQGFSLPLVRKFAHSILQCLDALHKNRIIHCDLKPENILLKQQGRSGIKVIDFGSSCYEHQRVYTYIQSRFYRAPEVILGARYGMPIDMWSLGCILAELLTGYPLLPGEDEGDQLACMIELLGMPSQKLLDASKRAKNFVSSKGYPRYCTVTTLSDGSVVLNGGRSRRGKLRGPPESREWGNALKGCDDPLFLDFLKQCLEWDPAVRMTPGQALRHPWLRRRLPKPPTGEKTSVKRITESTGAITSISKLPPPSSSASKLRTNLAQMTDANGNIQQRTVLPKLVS
Method in brief: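 Run robotically for 30 min at 21 °C under linear conditions. Compound at 1 or 10 µM. Percentage activity remaining versus control without compound, triplicate mean ± S.D.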

[2] = target: Myosin light chain kinase (Homo sapiens) (UniProt Q32MK0); test: Inhibition of MLCK (unknown origin) assessed as remaining activity at 1 uM relative to control
Chain of Myosin light chain kinase (Homo sapiens) (Q32MK0 whole entry): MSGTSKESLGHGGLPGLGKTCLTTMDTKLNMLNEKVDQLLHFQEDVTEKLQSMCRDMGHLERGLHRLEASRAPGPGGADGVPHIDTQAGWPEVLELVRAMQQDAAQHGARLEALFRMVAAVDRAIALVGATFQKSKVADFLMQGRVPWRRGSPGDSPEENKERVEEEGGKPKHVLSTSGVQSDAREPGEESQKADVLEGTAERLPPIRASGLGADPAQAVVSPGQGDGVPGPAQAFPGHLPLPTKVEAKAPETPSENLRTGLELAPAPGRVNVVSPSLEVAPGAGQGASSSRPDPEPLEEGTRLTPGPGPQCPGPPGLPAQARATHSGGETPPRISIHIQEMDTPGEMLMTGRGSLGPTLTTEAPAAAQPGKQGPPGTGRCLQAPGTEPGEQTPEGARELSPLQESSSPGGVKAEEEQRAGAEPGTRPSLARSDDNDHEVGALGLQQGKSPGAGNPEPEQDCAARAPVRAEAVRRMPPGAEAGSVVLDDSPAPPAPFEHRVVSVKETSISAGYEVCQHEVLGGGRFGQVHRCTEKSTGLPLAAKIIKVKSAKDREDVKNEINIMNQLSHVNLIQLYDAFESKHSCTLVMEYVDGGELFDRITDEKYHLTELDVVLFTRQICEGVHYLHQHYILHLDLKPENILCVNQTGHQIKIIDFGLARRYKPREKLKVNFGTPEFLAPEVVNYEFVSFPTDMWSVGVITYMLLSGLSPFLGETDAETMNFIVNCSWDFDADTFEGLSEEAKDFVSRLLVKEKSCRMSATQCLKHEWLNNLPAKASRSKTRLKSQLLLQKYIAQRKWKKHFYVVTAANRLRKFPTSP
Method in brief: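 Profiling-centre panel assay performed robotically at 21 °C for 30 min, linear with time and enzyme. […] Values are percent of compound-free control activity, the mean of triplicates ± S.D.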

[3] = target: MAP kinase-interacting serine/threonine-protein kinase 2 (Homo sapiens) (UniProt Q9HBH9); test: Inhibition of recombinant human N-terminal GST/C-terminal His6-tagged MNK2alpha (2 to 465 residues) expressed in Escherichia coli assessed as remaining activity at 1 uM using eIF4E as substrate incubated for 30 mins in presence of [gamma-33P]ATP by filter binding method relative to control
[4] = target: Serine/threonine-protein kinase 26 (Homo sapiens) (UniProt Q9P289); test: Inhibition of recombinant human N-terminal His6-tagged MST4 (1 to 416 residues) expressed in baculovirus infected Sf21 cells assessed as remaining activity at 1 uM using MBP as substrate incubated for 30 mins in presence of [gamma-33P]ATP by filter binding method relative to control
Chain of Serine/threonine-protein kinase 26 (Homo sapiens) (Q9P289 2-416 limits assumed): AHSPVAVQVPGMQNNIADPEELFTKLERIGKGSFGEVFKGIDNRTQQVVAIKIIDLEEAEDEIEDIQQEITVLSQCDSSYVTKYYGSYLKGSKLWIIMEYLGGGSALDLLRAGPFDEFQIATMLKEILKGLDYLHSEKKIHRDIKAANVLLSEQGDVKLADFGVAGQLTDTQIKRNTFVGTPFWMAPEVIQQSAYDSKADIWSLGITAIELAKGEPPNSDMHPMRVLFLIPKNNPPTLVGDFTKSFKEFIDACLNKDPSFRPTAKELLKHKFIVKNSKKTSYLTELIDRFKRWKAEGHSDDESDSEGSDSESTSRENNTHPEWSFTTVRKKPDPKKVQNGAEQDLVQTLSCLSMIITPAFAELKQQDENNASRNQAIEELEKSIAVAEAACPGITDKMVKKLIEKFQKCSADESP

[5] = target: 3-phosphoinositide-dependent protein kinase 1 (Homo sapiens) (UniProt O15530); test: Inhibition of recombinant human His6-tagged PDK1 (52 to 556 residues) expressed in baculovirus infected Sf21 cells assessed as remaining activity at 1 uM using PDKtide as substrate incubated for 30 mins in presence of [gamma-33P]ATP by filter binding method relative to control
Chain of 3-phosphoinositide-dependent protein kinase 1 (Homo sapiens) (O15530 whole entry, the tested form may be a part): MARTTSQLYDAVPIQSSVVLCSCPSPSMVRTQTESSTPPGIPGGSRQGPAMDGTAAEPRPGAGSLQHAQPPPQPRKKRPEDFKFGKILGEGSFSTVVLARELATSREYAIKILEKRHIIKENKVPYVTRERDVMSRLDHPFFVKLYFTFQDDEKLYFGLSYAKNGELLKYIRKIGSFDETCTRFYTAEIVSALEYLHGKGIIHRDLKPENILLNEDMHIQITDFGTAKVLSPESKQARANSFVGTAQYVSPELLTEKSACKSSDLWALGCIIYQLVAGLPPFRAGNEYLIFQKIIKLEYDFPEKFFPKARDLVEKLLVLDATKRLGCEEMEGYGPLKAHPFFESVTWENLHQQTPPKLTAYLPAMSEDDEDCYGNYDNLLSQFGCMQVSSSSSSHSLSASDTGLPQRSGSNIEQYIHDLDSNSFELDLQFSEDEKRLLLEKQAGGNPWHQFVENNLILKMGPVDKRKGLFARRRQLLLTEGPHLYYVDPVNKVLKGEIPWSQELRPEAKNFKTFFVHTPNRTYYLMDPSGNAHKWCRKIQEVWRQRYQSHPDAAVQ
Method in brief: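 Robotic radiometric panel assay, 30 min at room temperature (21 °C), with 10 mM magnesium acetate. […] Compound at 1 or 10 µM. Residual activity expressed relative to compound-free control; triplicate average ± S.D.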

[6] = tested on: Serine/threonine-protein kinase Sgk1 (Homo sapiens), O00141 [S422D]; test: Inhibition of recombinant human His6-tagged SGK1 S422D mutant (60 to 431 residues) expressed in baculovirus infected Sf21 cells assessed as remaining activity at 1 uM using GRPRTSSFAEGKK as substrate incubated for 30 mins in presence of [gamma-33P]ATP by filter binding method relative to control
Method in brief: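 Incubations ran robotically for 30 min at room temperature (21 °C) under linear conditions. Results are percent activity remaining versus controls without compound, as the mean of triplicates ± S.D.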

[7] = target: Insulin-like growth factor 1 receptor (Homo sapiens) (UniProt P08069); test: Inhibition of recombinant human N-terminal His6-tagged IGF1R (954 to 1367 residues) expressed in baculovirus infected Sf21 cells assessed as remaining activity at 10 uM using KKKSPGEYVNIEFG as substrate incubated for 30 mins in presence of [gamma-33P]ATP by filter binding method relative to control
Chain of Insulin-like growth factor 1 receptor (Homo sapiens) (P08069 31-736 limits assumed): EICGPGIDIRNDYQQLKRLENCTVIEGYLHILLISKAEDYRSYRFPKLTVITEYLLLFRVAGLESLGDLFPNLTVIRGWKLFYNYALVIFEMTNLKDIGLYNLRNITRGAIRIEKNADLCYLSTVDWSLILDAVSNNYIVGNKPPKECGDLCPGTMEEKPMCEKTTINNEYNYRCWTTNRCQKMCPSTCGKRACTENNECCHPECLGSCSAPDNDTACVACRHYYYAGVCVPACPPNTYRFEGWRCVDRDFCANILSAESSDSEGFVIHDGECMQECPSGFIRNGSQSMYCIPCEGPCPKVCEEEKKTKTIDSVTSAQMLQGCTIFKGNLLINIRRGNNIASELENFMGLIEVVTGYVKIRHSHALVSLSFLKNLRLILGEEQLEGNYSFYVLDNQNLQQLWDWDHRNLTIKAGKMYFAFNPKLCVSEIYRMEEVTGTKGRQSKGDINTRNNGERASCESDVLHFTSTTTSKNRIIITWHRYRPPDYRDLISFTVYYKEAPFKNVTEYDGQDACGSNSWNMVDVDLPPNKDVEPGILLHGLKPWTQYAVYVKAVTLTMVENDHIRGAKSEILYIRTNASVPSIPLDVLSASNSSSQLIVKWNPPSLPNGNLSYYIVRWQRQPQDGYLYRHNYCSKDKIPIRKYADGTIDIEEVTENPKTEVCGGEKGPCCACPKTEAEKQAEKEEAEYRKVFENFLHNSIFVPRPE
Chain of Insulin-like growth factor 1 receptor (Homo sapiens) (P08069 741-1367 limits assumed): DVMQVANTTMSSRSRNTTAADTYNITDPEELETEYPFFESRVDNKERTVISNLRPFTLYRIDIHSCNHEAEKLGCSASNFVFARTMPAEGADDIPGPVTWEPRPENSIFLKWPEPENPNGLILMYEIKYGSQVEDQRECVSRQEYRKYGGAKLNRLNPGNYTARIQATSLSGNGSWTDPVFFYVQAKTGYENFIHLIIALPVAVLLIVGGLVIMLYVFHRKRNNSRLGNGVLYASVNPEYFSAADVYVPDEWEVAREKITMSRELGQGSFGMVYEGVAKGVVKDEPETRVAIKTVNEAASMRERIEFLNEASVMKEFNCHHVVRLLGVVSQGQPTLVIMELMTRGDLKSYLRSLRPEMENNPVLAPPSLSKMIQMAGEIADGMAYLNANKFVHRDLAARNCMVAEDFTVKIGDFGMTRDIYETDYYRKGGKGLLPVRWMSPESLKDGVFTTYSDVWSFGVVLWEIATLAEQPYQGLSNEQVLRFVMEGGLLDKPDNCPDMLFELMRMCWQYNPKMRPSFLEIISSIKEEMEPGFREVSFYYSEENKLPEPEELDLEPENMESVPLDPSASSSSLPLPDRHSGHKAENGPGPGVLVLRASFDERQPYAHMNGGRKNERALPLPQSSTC
Method in brief: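 Radiometric kinase panel run robotically at room temperature (21 °C) for 30 min, linear in time and enzyme. […] Activity is expressed as percent of control without compound, from triplicate determinations ± S.D.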

[8] = target: Serine/threonine-protein kinase 26 (Homo sapiens) (UniProt Q9P289); test: Inhibition of recombinant human N-terminal His6-tagged MST4 (1 to 416 residues) expressed in baculovirus infected Sf21 cells assessed as remaining activity at 10 uM using MBP as substrate incubated for 30 mins in presence of [gamma-33P]ATP by filter binding method relative to control
[9] = target: Ribosomal protein S6 kinase alpha-1 (Homo sapiens) (UniProt Q15418); test: Inhibition of recombinant human N-terminal His6-tagged RSK1 (1 to 735 residues) expressed in baculovirus infected Sf21 cells assessed as remaining activity at 10 uM using KKLNRTLSVA as substrate incubated for 30 mins in presence of [gamma-33P]ATP by filter binding assay relative to control
[10] = target: Tyrosine-protein kinase Yes (Homo sapiens) (UniProt P07947); test: Inhibition of recombinant human N-terminal His6-tagged YES1 (1 to 543 residues) expressed in baculovirus infected Sf21 cells assessed as remaining activity at 10 uM using Poly(Glu,Tyr) as substrate incubated for 30 mins in presence of [gamma-33P]ATP by filter binding assay relative to control
Chain of Tyrosine-protein kinase Yes (Homo sapiens) (P07947 2-543 limits assumed): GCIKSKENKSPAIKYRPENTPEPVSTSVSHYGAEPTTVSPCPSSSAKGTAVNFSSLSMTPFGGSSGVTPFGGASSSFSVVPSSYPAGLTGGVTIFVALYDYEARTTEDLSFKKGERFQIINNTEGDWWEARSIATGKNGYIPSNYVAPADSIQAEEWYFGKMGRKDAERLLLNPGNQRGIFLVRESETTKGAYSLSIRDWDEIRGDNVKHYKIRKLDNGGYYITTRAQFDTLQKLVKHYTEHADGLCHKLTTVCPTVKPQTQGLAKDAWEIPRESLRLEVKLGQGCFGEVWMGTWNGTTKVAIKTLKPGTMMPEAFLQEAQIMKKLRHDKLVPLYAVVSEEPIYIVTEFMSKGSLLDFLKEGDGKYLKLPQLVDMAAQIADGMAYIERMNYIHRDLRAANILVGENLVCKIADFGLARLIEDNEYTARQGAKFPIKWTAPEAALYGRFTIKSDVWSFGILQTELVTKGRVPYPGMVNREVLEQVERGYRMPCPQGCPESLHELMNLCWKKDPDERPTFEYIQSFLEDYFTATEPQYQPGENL
Method in brief: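 Radiometric panel assay run robotically at 21 °C for 30 min, linear in time and enzyme. […] Activity is expressed as percentage of the compound-omitted control, averaged from triplicates ± S.D.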

[11] = tested on: HEK293; test: Inhibition of PI3K in IGF1-stimulated HEK293 cells assessed as reduction in IGF1-stimulated PtdIns(3,4,5)P3 production at 1 uM pre incubated for 30 mins followed by IGF1-stimulation for 10 mins; assay type: cell-based; conditions: Homo sapiens
[12] = target: T1, Mitogen-activated protein kinase; ERK1/ERK2 (Homo sapiens) (UniProt P27361+P28482); test: Inhibition of ERK1/2 in serum starved/PMA-stimulated HEK293 cells assessed as reduction in RSK activity at 1 uM using crosstide as substrate incubated for 30 mins in presence of [32P]-ATP by liquid-scintillation counting method; assay type: cell-based
T1 sequence (P27361 whole entry, looked up): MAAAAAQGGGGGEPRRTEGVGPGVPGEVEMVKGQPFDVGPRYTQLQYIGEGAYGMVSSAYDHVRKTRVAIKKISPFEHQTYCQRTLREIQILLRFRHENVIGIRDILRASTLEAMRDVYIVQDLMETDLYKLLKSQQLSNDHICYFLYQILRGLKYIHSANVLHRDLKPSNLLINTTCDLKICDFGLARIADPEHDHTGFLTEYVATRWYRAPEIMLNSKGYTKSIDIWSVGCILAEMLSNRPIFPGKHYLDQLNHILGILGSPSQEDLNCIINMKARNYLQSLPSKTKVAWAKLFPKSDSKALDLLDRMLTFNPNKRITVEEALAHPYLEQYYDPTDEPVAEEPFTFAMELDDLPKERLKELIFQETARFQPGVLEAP
T1 sequence (P28482 whole entry, looked up): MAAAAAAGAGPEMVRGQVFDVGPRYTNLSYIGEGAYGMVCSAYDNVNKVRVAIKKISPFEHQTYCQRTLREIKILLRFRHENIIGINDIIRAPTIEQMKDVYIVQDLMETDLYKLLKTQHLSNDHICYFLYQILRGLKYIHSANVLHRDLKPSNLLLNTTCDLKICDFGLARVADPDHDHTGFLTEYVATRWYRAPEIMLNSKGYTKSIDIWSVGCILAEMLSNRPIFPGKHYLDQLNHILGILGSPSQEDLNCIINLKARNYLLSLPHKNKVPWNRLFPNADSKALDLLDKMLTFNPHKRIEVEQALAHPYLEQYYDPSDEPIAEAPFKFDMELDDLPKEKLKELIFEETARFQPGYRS

[13] = target: T1, Mitogen-activated protein kinase; ERK1/ERK2 (Homo sapiens); test: Inhibition of ERK1/2 in serum starved/PMA-stimulated HEK293 cells assessed as reduction in ERK1/2 phosphorylation at T202/Y204 residues at 1 uM incubated for 30 mins by immunoblot analysis; assay type: cell-based
[14] = tested on: MEF; test: Growth inhibition of mLST8 knockout MEF cells assessed reduction in cell viability at 3 uM incubated for 1 to 3 days by crystal violet staining based assay; assay type: toxicity; conditions: mouse, time 1-3 day
Method in brief: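 MEFs seeded at 20000 cells per 1.91 cm2 well, grown overnight in 10% foetal bovine serum, then cultured 1, 2 or 3 days with 3 μM inhibitor, 100 nM rapamycin or DMSO. Medium changed every 24 h with freshly dissolved inhibitors. Cells fixed in 4% paraformaldehyde, stained with 0.1% Crystal Violet, dye extracted in 10% acetic acid, A590 read. Quadruplicate wells, expressed as % of DMSO control.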

[15] = tested on: MEF; test: Induction of cell cycle arrest in mLST8 knockout MEF cells assessed as accumulation at S phase at 3 uM incubated for 1 to 3 days by propidium iodide staining based flow cytometric analysis (reference value: 59.7 +/- 0.49%); assay type: toxicity; conditions: mouse, time 1-3 day
[16] = target: T2, mTORC2 (Homo sapiens) (UniProt P42345+Q6R327+Q9BVC4+Q9BPZ7); conditions: HEK293, dose 30-1000 nM, time 30.0 min
[17] = target: T2, mTORC2 (Homo sapiens); conditions: HEK293, dose 30-1000 nM, time 30.0 min; remark: listed apart in the source

Compound: COc1ccc(-c2ccc3c(N4CCOCC4)nc(N4C[C@@H](C)O[C@@H](C)C4)nc3n2)cc1CO [Ku-0063794]
- Activity [1]: 92%
- Activity [2]: 82%
- Activity [3]: 87%
- Activity [4]: 87%
- Activity [5]: 89%
- Activity [6]: 76%
- Activity [7]: 89%
- Activity [8]: 86%
- Activity [9]: 86%
- Activity [10]: 90%
- inhibition [11]: inactive
- inhibition [12]: inactive
- inhibition [13]: inactive
- growth inhibition (GI) [14]: Toxic
- Activity [15]: 36.5%
- inhibition [16]: Dose-Dependent Effect
- inhibition [17]: Active
